These results are taken from paper PMC3944102 (ACS chemical biology, 2013).

The structures appear in SMILES notation. Read-outs that look alike come from different tables or passages of the source.

Test [1] deals with VopS. Conditions: read-out: KM of VopS for ATP; cited from earlier work.
Test [2] addresses T1, VopS (Vibrio parahaemolyticus serotype O3:K6, UniProt Q87P32). Briefly: biochemical.
Test [3] deals with VopS transfected HeLa cells. Briefly: Cell rounding phenotype induced by VopS overexpression. It is filed as cell-based. Conditions: 10 µM.
The subject of test [4] is VopS transfected HeLa cells. Put plainly: Cellular protein AMPylation, Western blot. It counts as cell-based. Conditions: Western blotting, 1 and 3 at 10 µM, 4 at 5 µM, 18 h.
Test [5] has as its target T1, VopS. It counts as biochemical.
The target in the next test is PAD4 (Homo sapiens, UniProt Q9UM07). Put plainly: PAD4 FP-ABPP HTS counterscreen with fluorescein-conjugated F-amidine. It is filed as biochemical. In a few lines: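 Fluorescence polarization read-out with the fluorescein-tagged probe FFA, which covalently modifies an active-site cysteine of PAD4 and gives a time-dependent rise in FP when incubated with the enzyme. Test compounds were run as concentration-response curves, and inhibition was read as reduced FP. Used as a counterscreen to flag quenchers, aggregators and other non-specific FP decreasers.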
Chain of PAD4 (Q9UM07 whole entry, species assumed): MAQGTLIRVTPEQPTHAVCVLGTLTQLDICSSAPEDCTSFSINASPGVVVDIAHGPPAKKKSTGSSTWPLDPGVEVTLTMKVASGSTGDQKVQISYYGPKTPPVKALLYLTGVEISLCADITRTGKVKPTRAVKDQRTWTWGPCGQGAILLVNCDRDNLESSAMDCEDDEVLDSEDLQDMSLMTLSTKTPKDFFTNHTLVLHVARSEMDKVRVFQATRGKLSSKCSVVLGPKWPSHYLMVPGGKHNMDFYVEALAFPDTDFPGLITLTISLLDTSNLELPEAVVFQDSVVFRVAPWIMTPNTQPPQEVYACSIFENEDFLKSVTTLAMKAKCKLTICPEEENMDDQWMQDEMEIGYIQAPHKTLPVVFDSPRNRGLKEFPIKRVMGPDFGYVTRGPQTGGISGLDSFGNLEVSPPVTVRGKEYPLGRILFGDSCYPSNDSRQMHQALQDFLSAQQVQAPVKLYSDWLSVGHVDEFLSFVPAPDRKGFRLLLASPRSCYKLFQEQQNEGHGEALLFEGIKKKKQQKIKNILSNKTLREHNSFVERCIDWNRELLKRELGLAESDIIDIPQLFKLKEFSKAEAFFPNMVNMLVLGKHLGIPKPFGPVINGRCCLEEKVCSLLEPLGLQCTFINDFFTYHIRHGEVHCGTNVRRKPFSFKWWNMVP

Test [6] deals with T1, VopS. Put plainly: biochemical. Conditions: for inhibition at 11 µM: read-out: Primary screen inhibition; for Primary screen inhibition: LOPAC screen at 11 µM, FP read at 3 h, average of three replicates.
Test [7] relates to VopS. Briefly: biochemical. It counts as biochemical, Vibrio parahaemolyticus. Conditions: VopS over HYPE, from gel based % inhibition at 10 µM.
The target of test [8] is T1, VopS. Put plainly: biochemical. It is filed as biochemical. Conditions: for Labeling of Cdc42 in gel (in words): 10 µM inhibitor; for inhibition at 10 µM: read-out: Gel based % inhibition VopS; for Gel based % inhibition VopS: 10 µM compound, relative to DMSO control.
The next test relates to HYPE Fic E234G. Briefly: Gel-based secondary screen, HYPE Fic E234G with histone H3 as substrate. Conditions: 10 µM compound, relative to DMSO control. It counts as biochemical, human.
For another test, the target named is VopSΔ30 (Vibrio parahaemolyticus serotype O3:K6, UniProt Q87P32). Put plainly: Differential hydrogen deuterium exchange. It is filed as binding. The note with it: 10 µM VopSΔ30, 100 µM or 30 µM ligand.
[9] abbreviates: read-out: CRC IC50 PAD4, PAD4 targeted FP-ABPP assay.

As to `Nc1ncnc2c1ncn2[C@@H]1O[C@H](COP(=O)(O)OP(=O)(O)OP(=O)(O)O)[C@@H](O)[C@H]1O` [ATP, adenosine triphosphate], the Km with VopS [1] is roughly 50 µM. For the same molecule, the IC50 at VopS [2] (IC50(ATP), 3 h, 7 replicates, ATP out competing Fl-ATP) is 7 ± 1 µM; against VopS [2] (IC50, at 1, 2, and 3 h) it was 6.8 to 7 µM.
Consider `CC(C)(Sc1ccc(CCN(CCCCC2CCCCC2)C(=O)NC2CCCCC2)cc1)C(=O)O` [Compound 1, GW7647], for which, in test [3], the “Reversal of cell rounding phenotype” value was “unable to reverse the cell rounding phenotype”. Besides, the “Cellular protein AMPylation” value in test [4] is “decreased cellular protein AMPylation”. Besides, at VopS [5] (varied substrate ATP), the Kii came out at 41 ± 5 µM and the Mechanism of inhibition entry is given as “Non-competitive”. For the same molecule, at VopS [5] (varied substrate Cdc42), the Kii was 20 ± 1 µM and the Mechanism of inhibition result is on record as “Non-competitive”. This molecule also returned an IC50 at PAD4 greater than 59 µM. Also, on VopS [6], the inhibition at 11 µM turned out to be 61%. This molecule registered a Fold selective in the test on VopS [7] of 6 fold. In addition, at VopS [8], the “Labeling of Cdc42 in gel (in words)” value was “decrease in labeling” and the inhibition at 10 µM was found to be 55%. Also, in the test on HYPE Fic E234G, the “Gel based % inhibition HYPE” value was determined as 10%.
With `Nc1ncnc2c1ncn2[C@@H]1O[C@H](COP(=O)(O)OP(=O)(O)OP(=O)(O)OP(=O)(O)OC[C@H]2O[C@@H](n3cnc4c(N)ncnc43)[C@H](O)[C@@H]2O)[C@@H](O)[C@H]1O` [Compound 2, Ap4A], at PAD4 (setting [9]), the IC50 is greater than 59 µM. For the same molecule, at VopS [6], the Primary screen inhibition is 47% ± 4. Further, the “Gel based % inhibition VopS” value at VopS [8] was 3%. Also, in the test with HYPE Fic E234G, the “Gel based % inhibition HYPE” value is 41%.
Regarding `CC(C)c1ccc2c(c1)c(SC(C)(C)C)c(CC(C)(C)C(=O)O)n2Cc1ccc(Cl)cc1` [Compound 3, MK886], the “Reversal of cell rounding phenotype” value in [3] is “unable to reverse the cell rounding phenotype”. Further, the “Cellular protein AMPylation” value in test [4] is listed as “decreased cellular protein AMPylation”. The “HDX protection / binding region of VopS” value on VopSΔ30 is given as “increased protection within the N-terminus of VopS (residues 59–75)”. Further, at VopS [5] (varied substrate ATP), the Kii amounted to 50 ± 6 µM and the Mechanism of inhibition entry was “Non-competitive”. Moreover, on VopS [5] (varied substrate Cdc42), the Kii is given as 99 ± 16 µM and the Mechanism of inhibition result was “Non-competitive”. Besides, the IC50 on PAD4 (setting [9]) is greater than 59 µM. For the same molecule, the Primary screen inhibition at VopS [6] is 41% ± 3. In the test on VopS [7], this molecule yielded a Fold selective of 6 fold. Also, at VopS [8], the “Gel based % inhibition VopS” value amounted to 22% and the “Labeling of Cdc42 in gel (in words)” value is on record as “decrease in labeling”. For the same molecule, the “Gel based % inhibition HYPE” value in the test on HYPE Fic E234G came out at 4%.
For `Clc1ccc(C(c2ccc(Cl)cc2)n2cc[n+](CC(OCc3ccc(Cl)cc3Cl)c3ccc(Cl)cc3Cl)c2)cc1` (stereo not drawn) [Compound 4, calmidazolium], the “Cellular protein AMPylation” value in test [4] was “did not show a significant decrease”. The “HDX protection / binding region of VopS” value at VopSΔ30 is given as “binds to the N-terminal region of VopS (in particular residues 59–63)”. The Ki on VopS [5] (competitive with respect to Cdc42) was found to be 6 ± 1 µM. Moreover, at VopS [5] (varied substrate ATP), the Kii is 26 ± 4 µM and the Mechanism of inhibition entry is listed as “Non-competitive”. On VopS [5] (varied substrate Cdc42), the Kii was 6 ± 1 µM and the Mechanism of inhibition entry is “Competitive”. In addition, the IC50 against PAD4 was greater than 59 µM. Also, the inhibition at 11 µM on VopS [6] was 33%. Further, the Fold selective in the test with VopS [7] stood at 32 fold. Further, on VopS [8], the “Labeling of Cdc42 in gel (in words)” value was “decrease in labeling” and the inhibition at 10 µM worked out at 63%. In the test with HYPE Fic E234G, the “Gel based % inhibition HYPE” value came out at 2%.
